The values that follow come from ChEMBL document CHEMBL3352499, “One pot three components microwave assisted and conventional synthesis of new 3-(4-chloro-2-hydroxyphenyl)-2-(substituted) thiazolidin-4-one as antimicrobial agents” (Bioorg Med Chem Lett, 2014).

Molecules are shown by their SMILES. In brackets after ≈: the same amount, converted by molar mass.

The test system of experiment [1] is Aspergillus flavus. The experiment is described as follows: Fungicidal activity against Aspergillus flavus NCIM-539 after 48 to 72 hrs by two fold serial macrodilution technique. In kind it is functional. In outline:
(§1)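 Serial subcultivation followed 72 h of exposure to compounds dissolved in saline containing 5% DMSO. MBC/MFC was the lowest concentration with no visible growth, taken as 99.5% killing of the original inoculum. Runs were in triplicate, with the mean reading used.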

The next experiment deals with MCF7. The experiment is described as follows: Cytotoxicity against human MCF7 cells by SRB method. It counts as cell-based. Put shortly:
(§2)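 SRB colorimetric growth assay. IC50, in µM, was the concentration inhibiting cell growth by 50% relative to untreated control cells. Runs were in triplicate in three independent experiments, with means reported. The positive control was doxorubicin.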

In experiment [2] the test system is Salmonella typhimurium. In words: Bactericidal activity against […] after 72 hrs by two fold serial macrodilution technique. It counts as functional, Salmonella enterica subsp. enterica serovar Typhimurium. The settings on record: Salmonella enterica. Put shortly:
as §1

Experiment [3] has as its system Aspergillus niger. The experiment is described as follows: Fungicidal activity against Aspergillus niger NCIM-1196 after 48 to 72 hrs by two fold serial macrodilution technique. It counts as functional. In outline:
as §1

In another experiment the test system is HeLa. The experiment is described as follows: Cytotoxicity against human HeLa cells by SRB method. In kind it is cell-based. Put shortly: as §2
(In general: Sulforhodamine B stains cellular protein and so reports cell mass.)

In experiment [4] the test system is Bacillus subtilis. In words: Antimicrobial activity against Bacillus subtilis NCIM-2063 after 20 hrs by two fold serial macrodilution technique. In kind it is functional. The settings on record: NCIM-2063, 20 h. Put shortly:
(§3)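 Serial macrodilution in 96-well microtiter plates. Compounds were dissolved in saline (0.8% NaCl) containing 5% DMSO, and strains were incubated with a range of concentrations for 20 h at 37 °C on a rotary shaker (160 rpm). MIC was the lowest concentration without growth. Runs were in triplicate, with the mean taken. The negative control was 5% DMSO.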

The subject of experiment [5] is Staphylococcus aureus. In words: Antimicrobial activity against Staphylococcus aureus NCIM-2901 after 20 hrs by two fold serial macrodilution technique. In kind it is functional. As to conditions: NCIM-2901, 20 h. In outline:
as §3

The test system of experiment [6] is Candida albicans. The experiment is described as follows: Antimicrobial activity against Candida albicans NCIM-3471 after 20 hrs by two fold serial macrodilution technique. In kind it is functional. As to conditions: NCIM-3471, 20 h.
Experiment [7] concerns Staphylococcus aureus. The experiment is described as follows: Bactericidal activity against Staphylococcus aureus NCIM-2901 after 72 hrs by two fold serial macrodilution technique. In kind it is functional. As to conditions: NCIM-2901, 72 h. In outline:
as §1

Experiment [8] deals with Escherichia coli. In words: Antimicrobial activity against Escherichia coli NCIM-2256 after 20 hrs by two fold serial macrodilution technique. In kind it is functional. As to conditions: NCIM-2256, 20 h. In outline:
as §3

The subject of experiment [9] is Cryptococcus neoformans. The experiment is described as follows: Fungicidal activity against Cryptococcus neoformans NCIM-3378 after 48 to 72 hrs by two fold serial macrodilution technique. It counts as functional. Put shortly:
as §1

The subject of experiment [10] is Salmonella typhimurium. In words: Antimicrobial activity against […] after 20 hrs by two fold serial macrodilution technique. The settings on record: Salmonella enterica. In kind it is functional, Salmonella enterica subsp. enterica serovar Typhimurium. In outline:
as §3

In experiment [11] the test system is Cryptococcus neoformans. In words: Antimicrobial activity against Cryptococcus neoformans NCIM-3378 after 20 hrs by two fold serial macrodilution technique. It counts as functional. The settings on record: NCIM-3378, 20 h.
The test system of experiment [12] is Bacillus subtilis. The experiment is described as follows: Bactericidal activity against Bacillus subtilis NCIM-2063 after 72 hrs by two fold serial macrodilution technique. The settings on record: NCIM-2063, 72 h. In kind it is functional. Put shortly:
as §1

The subject of experiment [13] is Candida albicans. The experiment is described as follows: Fungicidal activity against Candida albicans NCIM-3471 after 48 to 72 hrs by two fold serial macrodilution technique. It counts as functional. In outline: as §1
Experiment [14] concerns Escherichia coli. The experiment is described as follows: Bactericidal activity against Escherichia coli NCIM-2256 after 72 hrs by two fold serial macrodilution technique. It counts as functional. The settings on record: NCIM-2256, 72 h. In outline: as §1
Experiment [15] concerns Aspergillus niger. In words: Antimicrobial activity against Aspergillus niger NCIM-1196 after 20 hrs by two fold serial macrodilution technique. In kind it is functional. The settings on record: NCIM-1196, 20 h.
For experiment [16], the system named is Aspergillus flavus. In words: Antimicrobial activity against Aspergillus flavus NCIM-539 after 20 hrs by two fold serial macrodilution technique. In kind it is functional. The settings on record: NCIM-539, 20 h.

Regarding `O=C1CSC(c2ccccc2Cl)N1c1ccc(Cl)cc1O` (stereo not given), the MFC (as a rule, the smallest concentration meeting the test's criterion for killing the fungus) against Aspergillus flavus [1] was found to be 50 µg/mL (≈ 147 µM); in the experiment on Aspergillus niger [3], 155 µg/mL (≈ 456 µM); with Cryptococcus neoformans [9] it was 135 µg/mL (≈ 397 µM); in the experiment on Candida albicans [13] it was 140 µg/mL (≈ 411 µM). In addition, the IC50 (usually the concentration that inhibits the measured activity by half) with MCF7 is 56.2 µM; in the experiment with HeLa it was 62.8 µM. Also, the MBC (as a rule, the lowest tested concentration that kills the bacteria rather than only halting them) in the experiment on Salmonella typhimurium [2] was 135 µg/mL (≈ 397 µM); against Staphylococcus aureus [7], 55 µg/mL (≈ 162 µM); with Bacillus subtilis [12] it was 40 µg/mL (≈ 118 µM); in the experiment on Escherichia coli [14] it was 140 µg/mL (≈ 411 µM). The MIC (usually the lowest concentration that inhibits growth of the organism) came out at 20 µg/mL (≈ 58.8 µM) in the experiment with Bacillus subtilis [4]; 35 µg/mL (≈ 103 µM) with Staphylococcus aureus [5]; 55 µg/mL (≈ 162 µM) against Candida albicans [6]; 80 µg/mL (≈ 235 µM) with Escherichia coli [8]; 65 µg/mL (≈ 191 µM) against Salmonella typhimurium [10]; 90 µg/mL (≈ 265 µM) with Cryptococcus neoformans [11]. In addition, the MIC worked out at 100 µg/mL (≈ 294 µM) in the experiment on Aspergillus niger [15] and 35 µg/mL (≈ 103 µM) against Aspergillus flavus [16].
On to `O=C1CSC(c2ccc(F)cc2)N1c1ccc(Cl)cc1O` (stereo not given), for which the MFC with Aspergillus flavus [1] came out at 140 µg/mL (≈ 432 µM); with Aspergillus niger [3], 140 µg/mL (≈ 432 µM); in the experiment on Cryptococcus neoformans [9], 145 µg/mL (≈ 448 µM); in the experiment with Candida albicans [13], 150 µg/mL (≈ 463 µM). Moreover, the figures for the IC50 in the experiment on MCF7 and in the experiment on HeLa were 68.7 µM and 72.4 µM, respectively. The MBC against Salmonella typhimurium [2] is 140 µg/mL (≈ 432 µM); in the experiment with Staphylococcus aureus [7] it was 45 µg/mL (≈ 139 µM); against Bacillus subtilis [12], 150 µg/mL (≈ 463 µM); in the experiment on Escherichia coli [14], 145 µg/mL (≈ 448 µM). Further, the MIC in the experiment with Bacillus subtilis [4] was 55 µg/mL (≈ 170 µM); with Staphylococcus aureus [5] it was 25 µg/mL (≈ 77.2 µM); in the experiment on Candida albicans [6], 65 µg/mL (≈ 201 µM); with Escherichia coli [8] it was 70 µg/mL (≈ 216 µM); against Salmonella typhimurium [10] it was 60 µg/mL (≈ 185 µM); against Cryptococcus neoformans [11], 90 µg/mL (≈ 278 µM). The MIC in the experiment with Aspergillus niger [15] was found to be 50 µg/mL (≈ 154 µM); against Aspergillus flavus [16], 90 µg/mL (≈ 278 µM).
Turning to `O=C1CSC(c2cccc(F)c2)N1c1ccc(Cl)cc1O` (stereo not given), the MFC worked out at 140 µg/mL (≈ 432 µM) against Aspergillus flavus [1], 165 µg/mL (≈ 510 µM) in the experiment on Aspergillus niger [3], 140 µg/mL (≈ 432 µM) in the experiment with Cryptococcus neoformans [9] and 165 µg/mL (≈ 510 µM) with Candida albicans [13]. The IC50 in the experiment with MCF7 was 65.8 µM; with HeLa, 67.3 µM. Besides, the MBC against Salmonella typhimurium [2] came to 155 µg/mL (≈ 479 µM); against Staphylococcus aureus [7], 160 µg/mL (≈ 494 µM); in the experiment on Bacillus subtilis [12] it was 155 µg/mL (≈ 479 µM); against Escherichia coli [14], 145 µg/mL (≈ 448 µM). In addition, the MIC stood at 100 µg/mL (≈ 309 µM) in the experiment on Bacillus subtilis [4]; 80 µg/mL (≈ 247 µM) against Staphylococcus aureus [5]; 95 µg/mL (≈ 293 µM) against Candida albicans [6]; 70 µg/mL (≈ 216 µM) against Escherichia coli [8]; 90 µg/mL (≈ 278 µM) in the experiment with Salmonella typhimurium [10]; 85 µg/mL (≈ 263 µM) with Cryptococcus neoformans [11]. Also, the MIC stood at 100 µg/mL (≈ 309 µM) with Aspergillus niger [15] and 90 µg/mL (≈ 278 µM) with Aspergillus flavus [16].
Take `O=C1CSC(c2ccc(Cl)cc2)N1c1ccc(Cl)cc1O` (stereo not given): the MFC turned out to be 155 µg/mL (≈ 456 µM) with Aspergillus flavus [1], 165 µg/mL (≈ 485 µM) with Aspergillus niger [3], 160 µg/mL (≈ 470 µM) with Cryptococcus neoformans [9] and 160 µg/mL (≈ 470 µM) against Candida albicans [13]. The IC50 with MCF7 was determined as 56.2 µM; with HeLa it was 64.4 µM. Also, the MBC came to 155 µg/mL (≈ 456 µM) against Salmonella typhimurium [2], 45 µg/mL (≈ 132 µM) against Staphylococcus aureus [7], 45 µg/mL (≈ 132 µM) against Bacillus subtilis [12] and 165 µg/mL (≈ 485 µM) in the experiment on Escherichia coli [14]. Also, the MIC with Bacillus subtilis [4] is 25 µg/mL (≈ 73.5 µM); in the experiment on Staphylococcus aureus [5] it was 20 µg/mL (≈ 58.8 µM); in the experiment on Candida albicans [6], 70 µg/mL (≈ 206 µM); in the experiment on Escherichia coli [8], 50 µg/mL (≈ 147 µM); in the experiment with Salmonella typhimurium [10], 65 µg/mL (≈ 191 µM); against Cryptococcus neoformans [11] it was 95 µg/mL (≈ 279 µM). Also, the figures for the MIC in the experiment on Aspergillus niger [15] and in the experiment on Aspergillus flavus [16] were 65 µg/mL (≈ 191 µM) and 90 µg/mL (≈ 265 µM), respectively.
For `COc1ccc(C2SCC(=O)N2c2ccc(Cl)cc2O)cc1` (stereo not given), the MFC against Aspergillus flavus [1] was 20 µg/mL (≈ 59.6 µM); against Aspergillus niger [3] it was 150 µg/mL (≈ 447 µM); against Cryptococcus neoformans [9], 155 µg/mL (≈ 462 µM); in the experiment with Candida albicans [13], 20 µg/mL (≈ 59.6 µM). Moreover, the IC50 came out at 48.6 µM in the experiment on MCF7 and 51.6 µM in the experiment with HeLa. Moreover, the MBC amounted to 110 µg/mL (≈ 328 µM) against Salmonella typhimurium [2], 40 µg/mL (≈ 119 µM) in the experiment on Staphylococcus aureus [7], 40 µg/mL (≈ 119 µM) against Bacillus subtilis [12] and 45 µg/mL (≈ 134 µM) with Escherichia coli [14]. For the same molecule, the MIC stood at 30 µg/mL (≈ 89.3 µM) against Bacillus subtilis [4]; 30 µg/mL (≈ 89.3 µM) against Staphylococcus aureus [5]; 15 µg/mL (≈ 44.7 µM) against Candida albicans [6]; 35 µg/mL (≈ 104 µM) in the experiment on Escherichia coli [8]; 25 µg/mL (≈ 74.4 µM) in the experiment with Salmonella typhimurium [10]; 65 µg/mL (≈ 194 µM) in the experiment with Cryptococcus neoformans [11]. The MIC amounted to 80 µg/mL (≈ 238 µM) in the experiment on Aspergillus niger [15] and 15 µg/mL (≈ 44.7 µM) against Aspergillus flavus [16].
